Experimental findings from ChEMBL document CHEMBL1144465, “Role of acidic pH in the susceptibility of intraphagocytic methicillin-resistant Staphylococcus aureus strains to meropenem and cloxacillin” (Antimicrob Agents Chemother, 2007) are described below.

≈ marks a conversion by molar mass, not a printed value. Calls of active or inactive are those of the source.

In test [1] the test system is Staphylococcus aureus. The experiment in a line: Induction of mecA/16S rRNA ratio in methicillin-resistant Staphylococcus aureus ATCC 33591 at 0.5 times MIC at pH 5.5 after 5 hrs. Type of test: functional.
Test [2] concerns Staphylococcus aureus. As to the kind of experiment: Induction of mecA/16S rRNA ratio in methicillin-resistant Staphylococcus aureus ATCC 33591 at 0.5 times MIC at pH 7.4 after 5 hrs. Type of test: functional.
Test [3] concerns Staphylococcus aureus. As to the kind of experiment: Antimicrobial activity against Staphylococcus aureus assessed as reduction in bacterial count at pH 5.5 after 24 hrs.
Test [4] concerns Staphylococcus aureus. The experiment in a line: Reversal bacterial susceptibility against methicillin-resistant Staphylococcus aureus ATCC 33591 after phagocytosis by human THP1 macrophages assessed as bacterial count in presence of 10 mM ammonium chloride after 24 hrs. Type of test: functional, organism-based. The method, boiled down:
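Infected THP-1 macrophages (MRSA ATCC 33591) given 10 mM ammonium chloride after phagocytosis together with meropenem 50 mg/liter or cloxacillin 8 mg/liter (total drug), incubated 24 h; controls with gentamicin 0.5× MIC; CFU counted; means of three independent determinations.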

Test [5] relates to Staphylococcus aureus. As to the kind of experiment: Antibacterial activity against methicillin-resistant Staphylococcus aureus 459 at pH 5.5. The test is classed as functional. The method, boiled down:
(§1)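 MRSA clinical isolate 459 (penicillinase-negative, mecA-positive) grown in Mueller-Hinton broth with 2% NaCl; MIC determined in broth adjusted to pH 5.5 or 7.4, inoculum 10^6 CFU/ml of exponential-phase bacteria, 24-h incubation.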

The subject of test [6] is Staphylococcus aureus. As to the kind of experiment: Antimicrobial activity against methicillin-resistant Staphylococcus aureus ATCC 33591 after phagocytosis by human THP1 macrophages assessed as reduction in bacterial count after 24 hrs. The note with it: ATCC 33591, THP-1, 24 h.
In test [7] the test system is Staphylococcus aureus. As to the kind of experiment: Antimicrobial activity against methicillin-resistant Staphylococcus aureus […] after phagocytosis by human THP1 macrophages assessed as reduction in bacterial count at pH 7.4 after 24 hrs. The note with it: THP-1, 24 h. The test is classed as functional, organism-based.
The test system of test [8] is Staphylococcus aureus. As to the kind of experiment: Antimicrobial activity against methicillin-susceptible Staphylococcus aureus ATCC 25923 after phagocytosis by human THP1 macrophages assessed as reduction in bacterial count at pH 7.4 after 24 hrs. Type of test: functional, organism-based. The note with it: ATCC 25923, THP-1, 24 h.
For test [9], the system named is Staphylococcus aureus. The experiment in a line: Antibacterial activity against methicillin-resistant Staphylococcus aureus 459 at pH 7.4. Type of test: functional. In a few lines: as §1
Test [10] deals with Staphylococcus aureus. The experiment in a line: Antimicrobial activity against methicillin-susceptible Staphylococcus aureus ATCC 25923 after phagocytosis by human THP1 macrophages assessed as reduction in bacterial count after 24 hrs. The test is classed as functional, organism-based. The note with it: ATCC 25923, THP-1, 24 h. In a few lines:
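THP-1 human macrophage-like cells allowed to phagocytose S. aureus for 1 h, then exposed 24 h to a wide range of extracellular total-drug concentrations; controls given gentamicin at 0.5× MIC. Response is log10 CFU change from original inoculum; Hill equation fitted by nonlinear regression for EC50, Emax and static concentration; means of three independent determinations.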

The subject of test [11] is Staphylococcus aureus. As to the kind of experiment: Antimicrobial activity against methicillin-susceptible Staphylococcus aureus ATCC 25923 after phagocytosis by human THP1 macrophages assessed as reduction in bacterial count at pH 5.5 after 24 hrs. The note with it: ATCC 25923, THP-1, 24 h. The test is classed as functional, organism-based.

With `C[C@@H](O)[C@H]1C(=O)N2C(C(=O)O)=C(S[C@@H]3CN[C@H](C(=O)Nc4cccc(C(=O)O)c4)C3)[C@H](C)[C@H]12` [ERTAPENEM], the Ratio in the test with Staphylococcus aureus [1] came out at 0.67; with Staphylococcus aureus [2], 0.79.
For the compound `Cc1onc(-c2ccccc2Cl)c1C(=O)N[C@@H]1C(=O)N2[C@@H]1SC(C)(C)[C@@H]2C(=O)O` [CLOXACILLIN], the EC50 is 0.07 mg/L (≈ 0.161 µM) in the test with Staphylococcus aureus [3]; 0.23 mg/L (≈ 0.528 µM) in the test on Staphylococcus aureus [6]; 16.9 mg/L (≈ 38.8 µM) with Staphylococcus aureus [7]; 0.35 mg/L (≈ 0.803 µM) in the test on Staphylococcus aureus [8]; 0.27 mg/L (≈ 0.619 µM) in the test on Staphylococcus aureus [10]; 0.22 mg/L (≈ 0.505 µM) in the test with Staphylococcus aureus [11]. The outcome in the test on Staphylococcus aureus [4] was inactive. For the same compound, the MIC against Staphylococcus aureus [5] is 0.03 mg/L (≈ 0.0688 µM); against Staphylococcus aureus [9] it was 0.125 mg/L (≈ 0.287 µM).
Take `CC1(C)S[C@@H]2[C@H](NC(=O)Cc3ccccc3)C(=O)N2[C@H]1C(=O)O` [PENICILLIN G]: the results for the MIC against Staphylococcus aureus [5] and against Staphylococcus aureus [9] were 0.03 mg/L (≈ 0.0897 µM) and 0.25 mg/L (≈ 0.748 µM), respectively.
Take `C[C@@H](O)[C@H]1C(=O)N2C(C(=O)O)=C(S[C@@H]3CN[C@H](C(=O)N(C)C)C3)[C@H](C)[C@H]12` [MEROPENEM]: the EC50 in the test with Staphylococcus aureus [3] came out at 0.33 mg/L (≈ 0.861 µM); with Staphylococcus aureus [6] it was 0.16 mg/L (≈ 0.417 µM); in the test with Staphylococcus aureus [8] it was 0.29 mg/L (≈ 0.756 µM); in the test on Staphylococcus aureus [10], 0.14 mg/L (≈ 0.365 µM); in the test on Staphylococcus aureus [11], 0.2 mg/L (≈ 0.522 µM). The result with Staphylococcus aureus [4] was inactive.
For `Cc1onc(-c2ccccc2)c1C(=O)N[C@@H]1C(=O)N2[C@@H]1SC(C)(C)[C@@H]2C(=O)O` [OXACILLIN], the MIC in the test with Staphylococcus aureus [5] was 0.03 mg/L (≈ 0.0747 µM); in the test on Staphylococcus aureus [9], 1 mg/L (≈ 2.49 µM).

As a reminder, the EC50 is the concentration needed to bring the measured effect to its halfway point. The term MIC denotes the smallest concentration in the dilution series that meets the test's criterion for growth inhibition. Higher therefore signals weaker potency.
